The source made the active and inactive calls. The calls are words filed in the database; no cut-off is given here.
What was measured:
OVCAR-3 = assay: Cytotoxicity against human OVCAR3 cells after 48 hrs by SRB assay; assay type: functional; conditions: for GI50: OVCAR-3, 48 h
Method in brief: (§1)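 NCI-60 human cancer cell line screen. Five-concentration testing across 0.01 to 100 μM, done only for compounds selected from a one-concentration preliminary test. Read-out was GI50.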

HOP-62 = assay: Cytotoxicity against human HOP62 cells after 48 hrs by SRB assay; assay type: functional; conditions: for GI50: HOP-62, 48 h; method in brief: as §1
[1] = target: T1, Tyrosyl-DNA phosphodiesterase 2 (Homo sapiens, UniProt O95551); assay: (§2) Inhibition of recombinant human Tdp2 assessed as decrease in alpha 32P-cordycepin-3'-labeled DNA breaks after 15 mins by PAGE analysis
T1 sequence (O95551 whole entry): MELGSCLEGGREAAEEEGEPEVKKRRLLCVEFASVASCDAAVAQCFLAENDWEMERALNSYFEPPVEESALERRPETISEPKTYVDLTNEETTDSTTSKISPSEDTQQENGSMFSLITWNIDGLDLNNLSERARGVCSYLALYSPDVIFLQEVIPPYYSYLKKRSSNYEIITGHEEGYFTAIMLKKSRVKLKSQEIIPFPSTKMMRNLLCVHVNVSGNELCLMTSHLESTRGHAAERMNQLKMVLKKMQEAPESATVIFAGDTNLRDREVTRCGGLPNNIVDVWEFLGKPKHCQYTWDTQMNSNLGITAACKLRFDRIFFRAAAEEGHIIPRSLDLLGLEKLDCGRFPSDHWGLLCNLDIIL
Method in brief: (§3)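 The substrate was the 18-mer single-stranded TY18 oligo, α32P-cordycepin-3′-labeled, at 1 nM, with 25 pM recombinant human Tdp2. Products were run on 16% denaturing PAGE.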

[2] = target: T2, Tyrosyl-DNA phosphodiesterase 2 (Homo sapiens) (UniProt O95551); assay: as §2; method in brief: as §3
T2 sequence (whole entry): T1 sequence (O95551 whole entry)

SF-539 = assay: Cytotoxicity against human SF539 cells after 48 hrs by SRB assay; assay type: functional; conditions: for GI50: SF-539, 48 h; method in brief: as §1
MCF7 = assay: Cytotoxicity against human MCF7 cells after 48 hrs by SRB assay; assay type: functional; conditions: for GI50: MCF7, 48 h; method in brief: as §1
SN12C = assay: Cytotoxicity against human SN12C cells after 48 hrs by SRB assay; assay type: functional; method in brief: as §1
[3] = target: Tyrosyl-DNA phosphodiesterase 1 (Homo sapiens, UniProt Q9NUW8); assay: Inhibition of recombinant Tdp1 (unknown origin) assessed as decrease in hydrolysis of phosphodiester linkage between tyrosine residue and the 3' end of 5'-[32P]-DNA after 15 mins by PAGE analysis
Sequence of Tyrosyl-DNA phosphodiesterase 1 (Q9NUW8 whole entry): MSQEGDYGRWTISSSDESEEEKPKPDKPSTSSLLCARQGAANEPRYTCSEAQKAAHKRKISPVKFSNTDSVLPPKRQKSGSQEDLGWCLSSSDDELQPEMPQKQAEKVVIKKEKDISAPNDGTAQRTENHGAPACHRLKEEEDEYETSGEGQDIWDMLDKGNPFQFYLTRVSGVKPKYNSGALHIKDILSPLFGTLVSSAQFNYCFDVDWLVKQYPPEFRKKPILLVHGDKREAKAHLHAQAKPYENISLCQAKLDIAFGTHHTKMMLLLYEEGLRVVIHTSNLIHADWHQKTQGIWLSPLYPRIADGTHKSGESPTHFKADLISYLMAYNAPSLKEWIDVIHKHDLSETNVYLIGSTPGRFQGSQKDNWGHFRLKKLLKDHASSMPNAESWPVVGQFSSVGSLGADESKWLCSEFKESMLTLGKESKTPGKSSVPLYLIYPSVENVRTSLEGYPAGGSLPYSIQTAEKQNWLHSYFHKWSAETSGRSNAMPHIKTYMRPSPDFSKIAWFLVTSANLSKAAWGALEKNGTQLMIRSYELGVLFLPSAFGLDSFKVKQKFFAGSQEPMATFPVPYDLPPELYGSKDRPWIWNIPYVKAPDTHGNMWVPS
Method in brief: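 The substrate was 5′-32P single-stranded oligo N14Y carrying a 3′-phosphotyrosine, at 1 nM, with 10 pM recombinant Tdp1. Products were run on 16% denaturing PAGE with phosphorimaging.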

UACC-62 = assay: Cytotoxicity against human UACC62 cells after 48 hrs by SRB assay; assay type: functional; conditions: for GI50: UACC-62, 48 h; method in brief: as §1
[4] = target: T3, DNA topoisomerase 1 (Homo sapiens) (UniProt P11387); assay: Inhibition of recombinant Top1 (unknown origin) assessed as increase in [32P]-DNA breaks after 20 mins by PAGE analysis
T3 sequence (whole entry): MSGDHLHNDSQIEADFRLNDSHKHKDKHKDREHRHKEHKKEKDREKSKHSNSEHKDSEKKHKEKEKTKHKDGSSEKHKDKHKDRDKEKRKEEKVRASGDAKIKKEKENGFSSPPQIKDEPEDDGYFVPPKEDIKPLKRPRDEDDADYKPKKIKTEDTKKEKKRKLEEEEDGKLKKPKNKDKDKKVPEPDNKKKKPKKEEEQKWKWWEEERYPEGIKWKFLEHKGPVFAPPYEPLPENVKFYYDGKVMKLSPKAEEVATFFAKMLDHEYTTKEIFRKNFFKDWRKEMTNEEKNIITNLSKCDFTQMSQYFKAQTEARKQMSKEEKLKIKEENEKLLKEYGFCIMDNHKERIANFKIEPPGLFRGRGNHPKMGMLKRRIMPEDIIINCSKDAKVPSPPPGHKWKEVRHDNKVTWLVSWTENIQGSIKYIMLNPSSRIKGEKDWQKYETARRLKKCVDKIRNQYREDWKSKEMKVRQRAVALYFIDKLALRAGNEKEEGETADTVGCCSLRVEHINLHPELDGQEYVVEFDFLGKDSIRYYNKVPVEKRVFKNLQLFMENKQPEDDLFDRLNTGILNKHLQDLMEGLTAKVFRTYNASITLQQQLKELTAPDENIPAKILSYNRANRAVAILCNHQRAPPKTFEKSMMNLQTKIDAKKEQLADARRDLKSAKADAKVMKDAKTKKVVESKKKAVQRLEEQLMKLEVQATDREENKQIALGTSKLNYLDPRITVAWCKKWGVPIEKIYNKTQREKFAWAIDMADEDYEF
Method in brief: (§4)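 The substrate was a 3′-32P 117-bp oligonucleotide holding Top1 cleavage sites, at about 2 nM, with recombinant Top1. Compounds were tested at 0.1, 1.0, 10 and 100 μM. Reactions were stopped with 0.5% SDS and run on 20% denaturing PAGE.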

[5] = target: T3, DNA topoisomerase 1 (Homo sapiens); assay: Inhibition of recombinant Top1 (unknown origin) assessed as increase in [32P]-DNA breaks at 0.1 to 100 uM after 20 mins by PAGE analysis; method in brief: as §4
CCRF-CEM = assay: Induction of DNA damage in human CCRF-CEM cells assessed as formation of gamma-H2AX foci at 100 to 1000 nM after 2 hrs by DAPI staining-based confocal microscopy; assay type: functional, cell-based
Method in brief: (§5)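 Freshly purified human PBMCs (from healthy donors) or CCRF-CEM leukemia cells were used at 2 mil/mL in RPMI 1640 with 10% FBS, penicillin and streptomycin. Cells were dosed at 100 nM and 1 μM for 2 h at 37 °C. They were then fixed in 2% paraformaldehyde, cytospun and blocked in 5% BSA. Staining used anti-γ-H2AX with an Alexa 488 secondary and DAPI, and foci were imaged by confocal microscopy.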

PBMC = assay: Induction of DNA damage in human PBMC assessed as formation of gamma-H2AX foci at 100 to 1000 nM after 2 hrs by DAPI staining-based confocal microscopy; assay type: cell-based; conditions: 1 µM; method in brief: as §5
[6] = target: T3, DNA topoisomerase 1 (Homo sapiens); assay: Inhibition of recombinant Top1 (unknown origin) assessed as increase in [32P]-DNA breaks at 1 uM after 20 mins by PAGE analysis; method in brief: as §4
[7] = target: T3, DNA topoisomerase 1 (Homo sapiens); assay: Suppressor activity at recombinant Top1 (unknown origin) assessed as decrease in [32P]-DNA breaks at 100 uM after 20 mins by PAGE analysis; method in brief: as §4
[8] = target: T3, DNA topoisomerase 1 (Homo sapiens); assay: Poison activity at recombinant Top1 (unknown origin) assessed as inhibition of [32P]-DNA religation in drug-DNA-Top1 ternary complex at 0.1 to 10 uM after 20 mins by PAGE analysis; method in brief: as §4

| Compound | GI50 (OVCAR-3) | GI50 (HOP-62) | IC50 [1] | inhibition [2] | GI50 (SF-539) | GI50 (MCF7) | GI50 (SN12C) | IC50 [3] | inhibition [3] | GI50 (UACC-62) | inhibition [4] | inhibition [5] | Activity (CCRF-CEM) | Activity (PBMC) | further results |
| --- | --- | --- | --- | --- | --- | --- | --- | --- | --- | --- | --- | --- | --- | --- | --- |
| COc1cnc2c(c1)C(=O)c1c-2n(CCCN2CCN(C)CC2)c(=O)c2cc([N+](=O)[O-])ccc12 | 171 nM | 81 nM | 12000 to 37000 nM | Dose-dependent effect | 191 nM | 16 nM | 214 nM | 12000 to 37000 nM | Dose-dependent effect | 183 nM | Active |  |  |  |  |
| COc1cnc2c(c1)C(=O)c1c-2n(CCCN2CCN(CCO)CC2)c(=O)c2cc([N+](=O)[O-])ccc12 | 1460 nM | 2760 nM | > 111000 nM | Dose-dependent effect | 1700 nM | 142 nM |  | > 111000 nM | Dose-dependent effect | 1220 nM | Active |  |  |  |  |
| COc1cnc2c(c1)C(=O)c1c-2n(CCCBr)c(=O)c2cc([N+](=O)[O-])ccc12 | 248 nM | 58 nM | 37000 to 111000 nM | Dose-dependent effect | 279 nM | 46 nM | 269 nM | 12000 to 37000 nM | Dose-dependent effect | 82 nM | Active |  |  |  |  |
| COc1cnc2c(c1)C(=O)c1c-2n(CCCN2CCNCC2)c(=O)c2cc([N+](=O)[O-])ccc12 | 1190 nM | 65 nM | 37000 to 111000 nM | Dose-dependent effect | 355 nM | 36 nM | 230 nM | 12000 to 37000 nM | Dose-dependent effect | 175 nM | Active |  |  |  |  |
| CNCCCn1c2c(c3ccc([N+](=O)[O-])cc3c1=O)C(=O)c1cc(OC)cnc1-2 | 174 nM | 30 nM | 37000 to 111000 nM | Dose-dependent effect | 51 nM | 1060 nM | 46 nM | 1000 to 12000 nM | Dose-dependent effect | 20 nM | Active |  |  |  |  |
| COc1cnc2c(c1)C(=O)c1c-2n(CCCNCCN2CCOCC2)c(=O)c2cc([N+](=O)[O-])ccc12 | 315 nM | 150 nM | 37000 to 111000 nM | Dose-dependent effect | 311 nM | 32 nM | 80 nM | 12000 to 37000 nM | Dose-dependent effect | 44 nM |  | Active |  |  |  |
| CC[C@@]1(O)C(=O)OCc2c1cc1n(c2=O)Cc2cc3ccccc3nc2-1 [CAMPTOTHECIN] |  | < 10 nM |  |  | < 10 nM | 13 nM |  |  |  | < 10 nM |  |  | Active | Non-Toxic |  |
| COc1cnc2c(c1)C(=O)c1c-2n(CCCN2CCC(N)CC2)c(=O)c2cc([N+](=O)[O-])ccc12 |  |  | 1000 to 12000 nM | Dose-dependent effect |  |  |  | 1000 to 12000 nM | Dose-dependent effect |  | Active |  | Active | Non-Toxic | Activity (OVCAR-3): inactive; Activity (HOP-62): inactive; Activity (SF-539): inactive; Activity (MCF7): inactive; Activity (SN12C): inactive; Activity (UACC-62): inactive |
| COc1cc2c3c(n(CCCNCCO)c(=O)c2cc1OC)-c1cc2c(cc1C3=O)OCO2 [LMP-744] |  |  | 1000 to 12000 nM |  | 40 nM |  |  | 12000 to 111000 nM |  |  |  |  |  |  | inhibition [6]: Active |
| COc1cnc2c(c1)C(=O)c1c-2n(CCCNC(C)C)c(=O)c2cc([N+](=O)[O-])ccc12 | 82 nM | 85 nM | 37000 to 111000 nM | Dose-dependent effect | 51 nM | 12 nM | 39 nM | 12000 to 37000 nM | Dose-dependent effect | 19 nM |  | Active | Active | Non-Toxic |  |
| COc1cnc2c(c1)C(=O)c1c-2n(CCCNC2=NCCS2)c(=O)c2cc([N+](=O)[O-])ccc12 | 137 nM | 14 nM | 12000 to 37000 nM | Dose-dependent effect | 36 nM | < 10 nM | < 10 nM | 1000 to 12000 nM | Dose-dependent effect | < 10 nM |  | Active | Active | Non-Toxic | Activity [7]: Active; Activity [8]: Active |
| CCNCCCn1c2c(c3ccc([N+](=O)[O-])cc3c1=O)C(=O)c1cc(OC)cnc1-2 | 62 nM | 107 nM | 37000 to 111000 nM | Dose-dependent effect | 70 nM | 19 nM | 53 nM | 1000 to 12000 nM | Dose-dependent effect | 27 nM |  | Active | Active | Non-Toxic |  |
| COc1cnc2c(c1)C(=O)c1c-2n(CCCN2CCCC2)c(=O)c2cc([N+](=O)[O-])ccc12 | 59 nM | < 10 nM | 37000 to 111000 nM | Dose-dependent effect | 31 nM | < 10 nM | 36 nM | 1000 to 12000 nM | Dose-dependent effect | 15 nM | Active |  |  |  |  |
